Laboratory results from ChEMBL document CHEMBL1124216, “A novel class of potential central nervous system agents. 3-Phenyl-2-(1-piperazinyl)-5H-1-benzazepines” (1988).

Tests used:
Type in all cases: functional
[1] = test system: Canis familiaris; assay: Inhibition of apomorphine induced emesis in dogs at 1 mg/kg of dose.; conditions: Canis lupus familiaris
Procedure, shortened: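 Beagle dogs (10-15 kg), groups of three, given compound po in a gelatin capsule; 2 h later apomorphine hydrochloride 0.3 mg/kg sc. Vomiting counted for 1 h; mean inhibition as percent of control. ED50 is the dose giving 50% inhibition of emesis, by Litchfield-Wilcoxon.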

[2] = test system: Mus musculus; assay: 3,4 -Dihydroxy phenylacetic acid (DOPAC) levels in mouse brain at 10 mg/kg dose.
Procedure, shortened: (§1)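 Male Std-ddY mice, 20-25 g, dosed orally with compound in 0.5% aqueous tragacanth. DOPAC was measured fluorometrically after purification by column chromatography on Sephadex G-10 and QAE-Sephadex. Brains from five mice per compound were pooled for each determination.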

[3] = test system: Mus musculus; assay: 3,4 -Dihydroxy phenylacetic acid (DOPAC) levels in mouse brain at 50 mg/kg dose.; procedure, shortened: as §1
[4] = test system: Mus musculus; assay: Antiexploratory activity (EXPL) of mice determined by an antimex activity meter, 10 mg/kg of dose was administered perorally; Moderate inhibition (51-71%); conditions: route oral
[5] = test system: Mus musculus; assay: The homovanillic acid (HVA) levels in mouse brain at 10 mg/kg of dose.
Procedure, shortened: (§2)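 Mice dosed orally in 0.5% aqueous tragacanth; brains of five mice per compound pooled. Homovanillic acid measured in brain extracts and reported as brain level.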

[6] = test system: Mus musculus; assay: The homovanillic acid (HVA) levels in mouse brain at 50 mg/kg of dose.; procedure, shortened: as §2
[7] = test system: Mus musculus; assay: Exploratory activity of mice determined by an antimex activity meter, 10 mg/kg of dose was administered perorally; conditions: route oral
[8] = test system: Mus musculus; assay: Exploratory activity of mice determined by an antimex activity meter, 50 mg/kg of dose was administered perorally; conditions: Mus musculus, po
Procedure, shortened: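 Male Std-ddY mice (20-25 g), five per dose; compound in 0.5% aqueous tragacanth given orally. Two hours later each mouse placed in an Animex activity meter cage and locomotor activity counted for 3 min. Mean suppression expressed as percent inhibition of control; ED50 by Litchfield-Wilcoxon.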

[9] = test system: Mus musculus; assay: Antiexploratory activity (EXPL) of mice determined by an antimex activity meter, 50 mg/kg of dose was administered perorally; Potent inhibition; conditions: route oral
[10] = test system: Mus musculus; assay: Antimaximal electroshock seizure (MES) activity in mice after peroral administration of 100 mg/kg of compound; 0/5; conditions: route oral
[11] = test system: Mus musculus; assay: Antiexploratory activity (EXPL) of mice determined by an antimex activity meter, 100 mg/kg of dose was administered perorally; No inhibition; conditions: route oral
[12] = test system: Mus musculus; assay: Antireserpine activity (RES) of mice after peroral administration of 100 mg/kg of compound; […]; conditions: route oral
[13] = test system: Mus musculus; assay: Antitremorine activity(TRM) of mice after peroral administration of 100 mg/kg of compound; No inhibition; conditions: route oral
[14] = test system: Mus musculus; assay: Antimaximal electroshock seizure activity was determined in mice when administered perorally; conditions: po
[15] = test system: Mus musculus; assay: Antiexploratory activity (EXPL) of mice determined by an antimex activity meter, mg/kg of dose was administered perorally; Slight inhibition (31-50%)
[16] = test system: Mus musculus; assay: Antireserpine activity (RES) of mice after peroral administration of mg/kg of compound; Slight inhibition (31-50%)
[17] = test system: Mus musculus; assay: Antitremorine activity(TRM) of mice after peroral administration of mg/kg of compound; No inhibition
[18] = test system: Mus musculus; assay: Antireserpine activity(RES) of mice after peroral administration of 50 mg/kg of compound; No inhibition; conditions: route oral
[19] = test system: Mus musculus; assay: Antiexploratory activity (EXPL) of mice determined by an antimex activity meter, 50 mg/kg of dose was administered perorally; Slight inhibition (31-50%); conditions: route oral

| Compound | inhibition in vivo at 1 mg/kg [1] [%] | Control [2] [%] | Control [3] [%] | inhibition in vivo at 10 mg/kg [4] [%] | Control [5] [%] | Control [6] [%] | inhibition in vivo at 10 mg/kg [7] [%] | inhibition in vivo at 50 mg/kg [8] [%] | inhibition in vivo at 50 mg/kg [9] [%] | Activity [10] | inhibition in vivo at 100 mg/kg [11] [%] | inhibition in vivo at 100 mg/kg [12] [%] | inhibition in vivo at 100 mg/kg [13] [%] | ED50 [14] [mg/kg] | Inhibition [15] [%] | Inhibition [16] [%] | Inhibition [17] [%] | inhibition in vivo at 50 mg/kg [18] [%] | inhibition in vivo at 50 mg/kg [19] [%] |
| --- | --- | --- | --- | --- | --- | --- | --- | --- | --- | --- | --- | --- | --- | --- | --- | --- | --- | --- | --- |
| Fc1ccc(C2=CCc3ccccc3N=C2N2CCN(C3CCCCC3)CC2)cc1.O=C(O)/C=C/C(=O)O | 46 | 244 | 334 | 51 | 295 | 343 | 61.4 | 84.6 | > 71 |  |  |  |  |  |  |  |  |  |  |
| CN1CCN(C2=Nc3ccccc3CC=C2c2cccnc2)CC1 |  |  |  |  |  |  |  |  |  | 0 | < 30 | > 71 | < 30 |  |  |  |  |  |  |
| Cl.Cl.OCCN1CCN(C2=Nc3ccccc3CC=C2c2ccccc2)CC1 |  |  |  |  |  |  |  |  |  | 0 |  |  |  | > 100 | 31 | 31 | <30 |  |  |
| Cl.Cl.OCCN1CCN(C2=Nc3ccccc3CC=C2c2ccc(Br)cc2)CC1 | 72.5 | 106 | 291 |  | 181 | 335 | 31.9 | 36.1 |  | 0 |  |  | < 30 |  |  |  |  | < 30 | 31 |
